Measured values: ChEMBL document CHEMBL1130202, “Biologically active heteroarotinoids exhibiting anticancer activity and decreased toxicity” (J Med Chem, 1997)
Calls of active or inactive are those of the source. The rule behind the calls is not given here.

Columns and labels:
[1] = test system: Mus musculus; test: Calculated 30-day maximally tolerated dose based on 10% weight loss in mice at 0.05 mg/kg/day; type: functional
[2] = test system: Mus musculus; test: Effect of compound on right testicle to body weight ratios in mice at 0.4 mg/kg/day dose on day 65; dead on day 65; type: functional, organism-based
[3] = test system: Mus musculus; test: Effect of compound on right testicle to body weight ratios in mice at 0.05 mg/kg/day dose; all the animals died by day 65; type: functional, organism-based
[4] = test system: Mus musculus; test: Effect of compound on thymus to body weight ratios in mice at 0.8 mg/kg/day dose; all the animals died by day 65; type: functional, organism-based
Summary of the method: (§1)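 Male B6D2F1 mice were dosed daily by gavage in corn oil, with TTNPB given at 0.1–0.8 or 0.01/0.05 mg/kg/day. Thymus-to-body weight ratio (×1000) was taken at necropsy on day 65 against vehicle 1, or on day 25 for the 0.01/0.05 groups against vehicle 2. Mean ± SD of 4–8 animals, reported as % difference from vehicle.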

[5] = test system: Mus musculus; test: Avoiding pressure on limbs at 0.2 mg/kg/day dose in mice with hypervitaminosis; 0/16; type: functional, organism-based; settings: Limb
[6] = test system: Mus musculus; test: Effect of compound on adrenal to body weight ratios in mice at 0.4 mg/kg/day dose; all the animals died by day 65; type: functional, organism-based
[7] = test system: Mus musculus; test: Average number of fractures per mouse at 0.2 mg/kg/day; 1/3
[8] = test system: Mus musculus; test: Enlarged spleen in Enlarged spleen in Gross pathological observations with hypervitaminosis A in mice at 0.2 mg/kg/day dose with gross observations/total number of animals in group; 0/16; type: functional, organism-based
[9] = test system: Mus musculus; test: Effect of compound on thymus to body weight ratios in mice at 0.1 mg/kg/day dose; all the animals died by day 65; type: functional, organism-based; summary of the method: as §1
[10] = test system: Mus musculus; test: Effect of compound on right testicle to body weight ratios in mice at 0.1 mg/kg/day dose; all the animals died by day 65; type: functional, organism-based
[11] = species: Mus musculus; test: Enlarged spleen in Gross pathological observations in mice with hypervitaminosis A at low dose with gross observations/total number of mice in group; 0/16; type: functional, organism-based
[12] = species: Mus musculus; test: Effect of compound on serum Alkaline phosphatase levels in mice at high dose on day 65; type: functional
Summary of the method: (§2)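 Male B6D2F1 mice dosed daily by oral gavage in corn oil at low, mid 1, mid 2 or high dose. Blood sampled on set days (8, 29, 36, 65) for clinical chemistry, serum alkaline phosphatase and triglycerides. Group mean ± SD reported as % relative to vehicle 1; significance p < 0.05 versus corn oil vehicle.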

[13] = species: Mus musculus; test: Effect of compound on serum triglycerides levels in mice at mid dose 1 on day 36; type: functional
Summary of the method: (§3)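 Male B6D2F1 mice were gavaged daily with compound in corn oil at low, mid 1, mid 2 or high dose. Serum triglycerides and circulating white blood cells were measured on the stated day (8, 29, 36, 65). Values are group mean ± SD expressed as % relative to corn-oil vehicle, with significance at p ≤ 0.05.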

[14] = species: Mus musculus; test: Effect of compound on serum Alkaline phosphatase levels in mice at low dose on day 29; type: functional; summary of the method: as §2
[15] = species: Mus musculus; test: Fracture incidence in mouse at mid dose 1; 0/8
[16] = species: Mus musculus; test: Skin scaling in mice at low dose with Hypervitaminosis; 0/16; type: functional, organism-based
Summary of the method: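 Male B6D2F1 mice were dosed daily by gavage in corn oil and observed for skin scaling of the ears, mouth, nose, eyelids, feet, tail or ventral body. Results are given as affected animals over animals in the group, with the day of first observation.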

[17] = species: Mus musculus; test: Enlarged lymph in gross pathological observations in mice with hypervitaminosis A at low dose with gross observations/total number of mice in group; 1/16; type: functional, organism-based
[18] = species: Mus musculus; test: Effect of compound on serum triglycerides levels in mice at low dose on day 8; type: functional; summary of the method: as §3
[19] = species: Mus musculus; test: Enlarged lymph in gross pathological observations in mice with hypervitaminosis A in mice at high dose with gross observations/total number of mice in group; 1/16; type: functional, organism-based
[20] = species: Mus musculus; test: Effect of compound on white blood cells levels in mice at high dose on day 65; type: functional; summary of the method: as §3
[21] = species: Mus musculus; test: Effect of compound on thymus to body weight ratios in mice at high dose on day 65; type: functional; summary of the method: as §1
[22] = Mortality rate in mice in mid dose 1; type: ADME; settings: mouse, in vivo
Summary of the method: (§4)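 Male B6D2F1 mice given compound daily by gavage in corn oil at the stated dose levels, with corn oil vehicle controls. Deaths counted as animals found dead or sacrificed moribund, with day(s) of death recorded. Heteroarotinoid groups ran to day 65 and low-dose reference groups to day 25.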

[23] = Mortality rate in mice in low dose; type: ADME; settings: mouse, in vivo; summary of the method: as §4
[24] = species: Mus musculus; test: Avoiding pressure on limbs in mice at high dose with Hypervitaminosis; 0/16; type: functional, organism-based; settings: Limb
[25] = species: Mus musculus; test: Effect of compound on serum triglycerides levels in mice at low dose on day 29; type: functional; summary of the method: as §2
[26] = species: Mus musculus; test: Effect of compound on right testicle to body weight ratios in mice at high dose on day 65; type: functional
Summary of the method: (§5)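 Male B6D2F1 mice dosed daily by gavage with compound in corn oil; vehicle 1 (corn oil) controls run to termination on day 65. Low, mid 1, mid 2 and high dose groups, with dosage increases partway through the study. Organ-to-body weight ratios (×1000) taken at necropsy on day 65, reported as mean ± SD for 4 to 8 animals and as % difference from vehicle.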

[27] = species: Mus musculus; test: Compound total dose to termination (day 25/65) in low dose; type: functional
Summary of the method: (§6)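 Male B6D2F1 mice given daily oral gavage in corn oil; dosages increased during the study (day 30 or day 51 depending on compound). Cumulative dose in mg/kg administered up to termination (day 65, or day 25 for TTNPB 0.01/0.05 mg/kg/day groups).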

[28] = Mortality rate in mice in high dose; type: ADME; settings: mouse, in vivo; summary of the method: as §4
[29] = species: Mus musculus; test: Effect of compound on serum Alkaline phosphatase levels in mice at mid dose 2 on day 36; type: functional; summary of the method: as §2
[30] = species: Mus musculus; test: Avoiding pressure on limbs in mice at mid dose 2 with Hypervitaminosis; 0/16; type: functional, organism-based; settings: Limb
[31] = species: Mus musculus; test: Effect of compound on serum triglycerides levels in mice at low dose on day 36; type: functional; summary of the method: as §2
[32] = species: Mus musculus; test: Effect of compound on Spleen to body weight ratios in mice at high dose on day 65; type: functional; summary of the method: as §5
[33] = Mortality rate in mice in mid dose 2; type: ADME; settings: mouse, in vivo; summary of the method: as §4
[34] = species: Mus musculus; test: Effect of compound on adrenal to body weight ratios in mice at high dose on day 65; type: functional; summary of the method: as §5
[35] = species: Mus musculus; test: Avoiding pressure on limbs in mice at low dose with Hypervitaminosis; 0/16; type: functional, organism-based; settings: Limb
[36] = species: Mus musculus; test: Effect of compound on serum triglycerides levels in mice at mid dose 2 on day 36; type: functional; summary of the method: as §3
[37] = species: Mus musculus; test: Average number of fractures per mouse at mid dose 1
[38] = species: Mus musculus; test: Effect of compound on serum Alkaline phosphatase levels in mice at mid dose 1 on day 65; type: functional; summary of the method: as §2
[39] = species: Mus musculus; test: Effect of compound on Spleen to body weight ratios in mice at high dose on day 65; all the animals died by day 65; type: functional, organism-based; summary of the method: as §5
[40] = species: Mus musculus; test: Compound toxicity determined by total dose to termination (day 25/65) in mid dose 2; type: functional
[41] = species: Mus musculus; test: Fracture incidence in mouse at low dose; 2/8
[42] = species: Mus musculus; test: Effect of compound on white blood cells levels in mice at low dose on day 65; type: functional; summary of the method: as §3
[43] = species: Mus musculus; test: Compound toxicity determined by total dose to termination (day 25/65) in mid dose 1; type: functional; summary of the method: as §6

## C/C(=C\c1ccc(C(=O)O)cc1)c1ccc2c(c1)C(C)(C)CCC2(C)C
[1]
  Max tolerated dose: 1 µg/kg
[2]
  Activity: Toxic
[3]
  Activity: Toxic
[4]
  Activity: Toxic
[5]
  Activity: inactive
[6]
  Activity: Toxic
[7]
  Activity: Weak activity
[8]
  Activity: inactive
[9]
  Activity: Toxic
[10]
  Activity: Toxic

## CC(/C=C/C=C(\C)c1ccc2c(c1)C(C)(C)CCS2)=C\C(=O)O
[11]
  Activity: inactive
[12]
  Activity: 159
[13]
  Activity: 212.7
[14]
  Activity: 94.9
[15]
  Activity: inactive
[16]
  Activity: inactive
[17]
  Activity: inactive
[18]
  Activity: 97.5
[19]
  Activity: inactive
[20]
  Activity: 4.18
[21]
  Activity: 1.5
[22]
  Mortality: 1 day of death
[23]
  Mortality: 0 day of death
[24]
  Activity: inactive
[25]
  Activity: 176.4
[26]
  Activity: 2.7
[27]
  Total dose: 207.1 mg/kg
[28]
  Mortality: 0 day of death
[29]
  Activity: 75.6
[30]
  Activity: inactive
[31]
  Activity: 194.9
[32]
  Activity: 2.6
[33]
  Mortality: 0 day of death
[34]
  Activity: 2.6
[35]
  Activity: inactive

## CC(/C=C/C=C(\C)c1ccc2c(c1)C(C)(C)CCO2)=C\C(=O)O
[11]
  Activity: inactive
[36]
  Activity: 195.9
[12]
  Activity: 156.8
[13]
  Activity: 202.8
[14]
  Activity: 96.8
[15]
  Activity: inactive
[16]
  Activity: inactive
[37]
  Activity: 0
[17]
  Activity: inactive
[18]
  Activity: 96.8
[19]
  Activity: inactive
[20]
  Activity: 3.7
[21]
  Activity: 1.3
[25]
  Activity: 179.4
[38]
  Activity: 127.1
[26]
  Activity: 3
[27]
  Total dose: 207.1 mg/kg
[30]
  Activity: inactive
[31]
  Activity: 187.1
[32]
  Activity: 3
[34]
  Activity: 0.4
[35]
  Activity: inactive

## C/C(=C\c1ccc(C(=O)O)cc1)c1ccc2c(c1)C(C)(C)CCO2
[39]
  Activity: Toxic
[40]
  Total dose: 588.4 mg/kg
[41]
  Activity: Weak activity
[42]
  Activity: 4.27
[37]
  Activity: 1.9
[22]
  Mortality: 0 day of death
[23]
  Mortality: 0 day of death
[38]
  Activity: 123.1
[28]
  Mortality: 8 day of death
[29]
  Activity: 93.3
[33]
  Mortality: 4 day of death
[43]
  Total dose: 294.2 mg/kg
